Screening results as filed in PubChem.
Shown are actives, neighbours in structure and some others; about 3.2% of the full set was active somewhere.
MEKK3 PB1 HTS: modulators of MEKK3-MEK5 PB1 binding, primary screen, biochemical, wildtype MEKK3, multiplex bead flow cytometry, Alexa488-MEK5; Mitogen-activated protein kinase kinase kinase 3 (Homo sapiens), Q99759; bead-based flow cytometry, Alexa488-MEK5 binding to MEKK3; actives lie on both sides; 0 = blocked by unlabeled MEK5, 100 = vehicle; binding response (% of control), % at 10 µM; 290,000 tested, 1.4% active; AID 1529, 2009;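 active means binding response more than 3 SD above or below the average of its plate-row segment, actives on both sides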;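 further: Alexa488 bead fluorescence after subtracting the streptavidin-only scavenger bead signal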
Target sequence (Q99759 whole entry, looked up): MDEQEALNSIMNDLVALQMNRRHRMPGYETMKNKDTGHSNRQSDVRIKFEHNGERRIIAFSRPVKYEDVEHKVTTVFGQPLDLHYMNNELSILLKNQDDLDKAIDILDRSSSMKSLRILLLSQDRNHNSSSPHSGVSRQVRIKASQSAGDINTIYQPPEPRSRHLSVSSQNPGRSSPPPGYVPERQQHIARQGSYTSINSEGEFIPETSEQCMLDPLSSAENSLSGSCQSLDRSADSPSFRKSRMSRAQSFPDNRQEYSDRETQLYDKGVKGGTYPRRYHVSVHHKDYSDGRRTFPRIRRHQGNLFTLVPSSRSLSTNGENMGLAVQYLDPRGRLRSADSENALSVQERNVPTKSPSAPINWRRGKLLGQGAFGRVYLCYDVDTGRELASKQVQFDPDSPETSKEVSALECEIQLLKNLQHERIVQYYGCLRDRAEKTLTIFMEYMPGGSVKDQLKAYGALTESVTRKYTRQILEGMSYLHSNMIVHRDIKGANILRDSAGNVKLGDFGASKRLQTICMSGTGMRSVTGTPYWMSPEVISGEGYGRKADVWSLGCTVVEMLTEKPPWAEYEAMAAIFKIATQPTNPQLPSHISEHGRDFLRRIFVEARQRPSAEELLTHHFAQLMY
MEKK2 mut-MEK5: MEK5 binding signal on mutant MEKK2 PB1, primary screen, biochemical, multiplex bead flow cytometry, Alexa488-MEK5; Alexa488-MEK5 binding to MEKK2 mutant; percent response, % at 10 µM; 290,000 tested, 0.35% active; in the data active means percent response above about 24%, passing the limit was not always enough
Pemphigus Ab inh: inhibitors of pemphigus antibody binding to DSG3, primary screen, biochemical, bead-based, flow cytometry, scFv-GFP; Desmoglein-3 (Homo sapiens), P32926; DSG3-coupled beads, scFv-anti-DSG3-GFP binding; active compounds read low; binding (percent of control), % at 10 µM; 310,000 tested, 0.48% active;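 active means binding more than 3 SD below its plate's average and above zero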;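 further: hits lower antibody fragment binding to DSG3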
MEKK2wt PB1 HTS: modulators of MEK5 binding to wildtype MEKK2, primary screen, biochemical, multiplex bead flow cytometry, Alexa488-MEK5; Mitogen-activated protein kinase kinase kinase 2 (Homo sapiens), Q9Y2U5; Alexa488-MEK5 binding to MEKK2 WT; actives lie on both sides; binding response (% of control), % at 10 µM; 290,000 tested, 1.1% active; in the data active means binding response below about 67% or above about 130%
Apaf1 inhib: inhibitors of human Apaf-1 apoptosome, primary screen, biochemical, DEVD-Rh110 fluorescence, uHTS. 330,000 tested, 0.71% active. Apoptotic protease-activating factor 1 (Homo sapiens), O14727. reconstituted apoptosome caspase-3 activity. inhibition, % at 20 µM. AID 489030, 2010; active means inhibition of at least 40% at 20 µM;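 further: plate controls were DMSO wells for no effect and DEVD-CHO caspase inhibitor wells for full effect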
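Material: cell-free apoptosome with Apaf-1, procaspase-3 and caspase-9; Buffer or medium: Hepes pH 7.5 with detergent and BSA; Reagent: cytochrome c trigger plus (Z-DEVD)2-Rh110 caspase-3 substrate; Times: compound with Apaf-1, dATP, procaspase-3 30 min, then 50 min reaction, room temperature; Technique: Rh110 fluorescence intensity.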
UBC13 polyUb: UBC13 polyubiquitin chain formation inhibitors, primary screen, biochemical, TR-FRET, uHTS; AID 485273, 2010; 330,000 tested, 0.47% active; inhibition, % at 20 µM; in the data active means inhibition above about 45%, passing the limit was not always enough
MEKK2wt confirm: modulators of MEK5 binding to wildtype MEKK2, confirmation, biochemical, single concentration, multiplex bead flow cytometry; AID 1892, 2009; binding response (% of control), % at 10 µM; 5,900 tested, 2.4% active; shares compounds with MEKK3 PB1 HTS; Alexa488-MEK5 binding to MEKK2 WT; actives lie on both sides; in the data active means binding response below about 16% or above about 210%; inactive means in between
MEKK2mut-MEK5: mutant MEKK2 PB1-MEK5 binding signal retest – biochemical, single concentration, multiplex bead flow cytometry, confirmation; percent response, % at 10 µM; shares compounds with MEKK3 PB1 HTS; Alexa488-MEK5 binding to MEKK2 mutant; 5,900 tested, 2% active; in the data active means percent response mostly above about 71%, no sharp cut-off; inactive means mostly below about 38%;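 further: higher means compound restores mutant binding toward wildtype level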
MEKK3 confirm: MEKK3 wild-type PB1 binding to MEK5, inhibitors, confirmation, biochemical, bead multiplex flow cytometry, single concentration, wildtype; shares compounds with MEKK3 PB1 HTS; binding response (% of control), % at 10 µM; Alexa488-MEK5 binding to MEKK3; active compounds read low; 5,900 tested, 1.8% active;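 active means binding response below 72% of control, or above a set upper limit, though filed actives all read lower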;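 further: 100% = DMSO only wells and 0% = binding blocked by excess unlabeled MEK5; lower values mean stronger disruption of MEK5 binding to MEKK3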
The depositor's hits bear a star; · = not tested or not shown; [ ] = dose if it differs, or a comment.

SMILES	MEKK3 PB1 HTS	MEKK2 mut-MEK5	Pemphigus Ab inh	MEKK2wt PB1 HTS	Apaf1 inhib	UBC13 polyUb	MEKK2wt confirm	MEKK2mut-MEK5	MEKK3 confirm
CCOc1ccc(NC(=O)C(C)Oc2ccc(C#N)cc2)cc1S(=O)(=O)N1CCCC1 (stereo unspecified)	·	·	96	·	10	-4	·	·	·
Fc1ccccc1NC(=S)N1CCN(Cc2ccc3c(c2)OCO3)CC1	136*	5	104	116	0	5	96	-3	94
Cc1ccc(C(=O)C[n+]2cc(Br)cc(Br)c2)cc1[N+](=O)[O-]	104	51*	110	101	5	-6	111	2	98
CCOc1ccccc1C(=O)Nc1cccc2ccccc12	109	12	94	108	-4	3	·	·	·
CSc1ccccc1NC(=O)CN(C)CC(=O)Nc1cc(C)ccc1C	68*[inhibitor]	-2	93	96	-14	11	99	-13	99
COc1cc(C(=O)Nc2ccc3nc(N4CCN(C)CC4)cc(C)c3c2)cc(OC)c1OC	104	11	92	125	4	4	·	·	·
COc1ccc(NC(=O)C(c2cc3c(cc2[N+](=O)[O-])OCO3)N2CCN(C=O)CC2)cc1 (stereo unspecified)	2.0*[inhibitor]	-12	98	3.0*[inhibitor]	3	-2	101	6	104
CCOC(=O)C(NC(=O)c1ccccc1)(OCc1ccc(F)cc1)C(F)(F)F (stereo unspecified)	128*	1	102	106	8	-4	102	0	103
CCN1CCN(c2sc(S(=O)(=O)CC)nc2S(=O)(=O)c2ccc(Cl)cc2)CC1	·	·	97	·	·	·	·	·	·
COc1cc(C2Nc3cccc4cccc(c34)N2)ccc1O	97	-2	101	98	30	-30	·	·	·
NC(N)=NN=C1CCC(c2ccccc2)CC1 (stereo unspecified)	103	2	123	109	6	11	·	·	·
Cc1ccc(SCCC(=O)NCC2CCCO2)cc1 (stereo unspecified)	2.0*[inhibitor]	-39	108	1.0*[inhibitor]	6	-5	96	1	102
CC(C)(C)C(=O)OCc1nc(-c2ccc(F)cc2)cs1	54	-24	102	44*[inhibitor]	10	-2	94	-11	95
O=C(O)c1ccc(-c2sc(Nc3ccccc3)n[n+]2-c2ccccc2)cc1	99	-4	102	95	-5	-13	·	·	·
CCN(CCNCC(O)COCc1ccc(Cl)cc1)c1cccc(C)c1 (stereo unspecified)	112	20	100	159*	-13	29	128	18	105
O=C(N/N=C/c1ccc([N+](=O)[O-])o1)c1cn(-c2ccccc2)nc1-c1ccccc1	139*	0	92	104	17	-30	102	9	108
COc1ccc(CCNCc2cc(C)n(-c3ccc(OC)cc3)c2C)cc1	97	61*	113	184*	8	19	148	22	99
Cc1nc(NC(=O)Nc2ccc(Cl)cc2)sc1C	103	7	99	106	-2	3	·	·	·
CCOc1ccc(Br)cc1/C(C)=N\NC1=NCCN1	96	-1	101	105	0	12	·	·	·
CC1(C)C2([N+](=O)[O-])CN3CC1([N+](=O)[O-])CN(C2)C3c1ccccc1 (stereo unspecified)	101	-4	99	102	-8	10	·	·	·
N#CCCN(C(=S)NC(=O)c1cccs1)c1ccccc1F	·	·	100	·	2	3	·	·	·
CCN(CC)c1nc(OCCNC(=O)Nc2ccccc2)nc(N(CC)CC)n1	111	24*	106	118	-52	6	95	-9	96
CCn1c(-c2cc(-c3ccccc3OC)nc3ccccc23)n[nH]c1=S	134*	1	107	110	11	-3	102	9	106
O=[N+]([O-])c1ccc(Cc2ccccn2)c([N+](=O)[O-])c1	·	·	·	·	13	-10	·	·	·
CC(=O)NS(=O)(=O)c1ccc(N=c2ssc3c2-c2cc(C)ccc2NC3(C)C)cc1	129*	0	101	97	-9	-7	90	-7	96
SMILES	MEKK3 PB1 HTS	MEKK2 mut-MEK5	Pemphigus Ab inh	MEKK2wt PB1 HTS	Apaf1 inhib	UBC13 polyUb	MEKK2wt confirm	MEKK2mut-MEK5	MEKK3 confirm
Cc1cc(C)nc(SCC(=O)Nc2ncc(Cc3cccc(Cl)c3)s2)n1	92	-3	87	95	19	10	·	·	·
CC1CN(c2ccc([N+](=O)[O-])c(NCCOc3ccccc3)c2)CC(C)N1 (stereo unspecified)	109	18	126	170*	22	-23	140	22	107
O=C(NCCc1ccc(F)cc1)c1ccc2c(=O)n3c(nc2c1)CCC3	·	·	97	·	-9	3	·	·	·
COC(=O)CSc1nnc(COc2cccc3ccccc23)o1	116	28*	114	117	5	5	105	4	108
C/C=C\C=C/C(=O)Nc1cccc(C2=NOC3(C2)C[C@@H](C(N)=O)N(C(=O)/C=C/CC)C3)c1 (stereo partly specified)	92	2	100	87	0	-30	·	·	·
Cc1ccc(NC(=O)C2C3CCC(O3)C2C(=O)O)cc1Cl (stereo unspecified)	2.0*[inhibitor]	-61	105	3.0*[inhibitor]	-16	2	100	-5	99
CCOC(=O)N1CCC(N(CCN(C)C)C(=S)Nc2cccc(C)c2)CC1	138*	0	96	108	10	-7	105	0	103
COc1ccc(-c2cc(C3CCNCC3)[nH]n2)cc1	103	22	102	154*	13	18	143	26	109
